# Rows were chosen to be rich in hits. Some 2.2% of all compounds tested hit in one or more screens of this group.
# b-catenin transl: alters nuclear translocation of beta-catenin in HeLa cells. immunofluorescence imaging. nuclear translocation activity, % at 5 µM. 190,000 tested, 0.3% active. AID 1665;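 active = nuclear translocation activity above 50% at 5 µM, with a well cell count of 50 or more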;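 note: per-cell ratio of nuclear to cytoplasmic median beta-catenin stain intensity; plate controls were DMSO negative control for no effect and GSK-3 inhibitor IX positive control for full effect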
#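 Test system: human HeLa cells, endogenous beta-catenin. Times: 24 h compound exposure, 37°C. Measured by: beta-catenin immunofluorescence imaging with DAPI.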
# MT stabilize HCS: microtubule stabilizers in HeLa cells; HeLa tubulin immunostaining HCS, 24 h; share of cells brighter than vehicle mean+2SD; % tubulin-high responders, % at 10 µM; 200,000 tested, 0.83% active;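 active = plate Z-score above 3 for both tubulin-high and condensed-nucleus cell shares, with cell loss under 80%, at 10 µM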;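 note: anti alpha tubulin signal scored within the nucleus-defined area of each cell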
# APP transl inh: APP translation inhibition. inhibition, % at 2 µM. SH-SY5Y APP 5'UTR-luciferase reporter, luminescence. 190,000 tested, 0.82% active. AID 1285;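 active = inhibition above a set limit, derived from the sample mean plus 3 SD, cut at about 45% in these data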
# IEC-6 tox: IEC-6 cytotoxicity, counter-screen for KLF5 inhibitors; luminescence viability; 290,000 tested, 0.78% active; inhibition, % at 5 µM;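 note: 0% = plate median of test compound wells and 100% = cytotoxic reference compound wells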
# BaF3 tox: parental Ba/F3 viability inhibition as JAK2V617F counter-screen | CellTiter-Glo ATP luminescence | inhibition, % at 5.6 µM | 220,000 tested, 1.1% active | AID 1486;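 active = inhibition above a per-campaign cutoff, the mean inhibition of all tested compounds plus 3 SD, cut at about 27% in these data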;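 note: 0% = DMSO wells and 100% = JAK Inhibitor I control wells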
# Ba/F3 V617F tox: lowers viability of Ba/F3 cells expressing EpoR and JAK2V617F | ATP luminescence | inhibition, % at 5.6 µM | 220,000 tested, 1.1% active;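 active = inhibition above the campaign mean plus 3 SD over all tested compounds, cut at about 24% in these data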;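 note: cytokine-independent growth of Ba/F3 cells driven by EpoR plus mutant JAK2; 0% = DMSO-treated cells and 100% = JAK inhibitor I control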
# IEC-6 cytotox cf: confirmation of cytotoxic compounds in rat IEC-6 intestinal epithelial cells; AID 1907; IEC-6 rat intestinal epithelial viability, luminescence; inhibition, % at 5 µM; 1,900 tested, 63% active; shares compounds with IEC-6 tox;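 note: 0% = vehicle and 100% = reference cytotoxic drug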
# * marks the source's active call; other numbers are inactive results; . = no result given. Cut-off read from the data, not from the text of the source, unless noted: active = inhibition above about 22%; inactive = the rest.
SMILES,b-catenin transl,MT stabilize HCS,APP transl inh,IEC-6 tox,BaF3 tox,Ba/F3 V617F tox,IEC-6 cytotox cf
OC(Cn1ccnc1)c1ccc(Cl)cc1Cl (stereo not given),-4,7,3,2,6,-1,.
CCC(C)c1ccc(NC(=O)Nc2cnccn2)cc1 (stereo not given),.,.,.,79*,.,.,55*
COc1ccc2c(c1)C=C([C@@H]1C[C@H]3CN(c4ccccc4)C(=O)[C@]34CCCN14)CO2,2,2,-3,87*,101*,99*,1
Cc1ccc(/C=N/NC(=O)c2c(C)nc3ccc(Br)cn23)cc1,.,.,.,69*,.,.,45*
C/C(=N\NC(=O)c1nnn(-c2nonc2N)c1CN(C)c1ccccc1)c1ccccc1O,.,.,.,51*,.,.,50*
Fc1ccccc1NC(=S)NCCc1ccccc1,0,2,-34,-6,6,-3,.
C=CCNc1ncnc2c1ncn2C1OC(CO)C(O)C1O (stereo not given),4,3,10,74*,0,-1,49*
Cc1cc(-c2ccc(C(C)C)c(S(=O)(=O)N3CCN(c4ccccn4)CC3)c2)on1,.,.,.,23*,.,.,12
COc1ccccc1NC(=O)Cn1nnc(C(=O)NCc2cccs2)c1N,.,.,.,79*,.,.,53*
Cn1c(=O)[nH]c(=O)c2c1nc([N+](=O)[O-])n2Cc1ccccc1,-1,.,.,38*,77*,95*,10
Cc1ccc(CNC(=O)Cn2nnc(C(=O)Nc3cccc(C)c3C)c2N)cc1,.,.,.,-1,.,.,.
COc1ccc(S(=O)(=O)/N=C2/C=CC(=O)C(C)=C2C)cc1,-3,1,-12,4,2,-1,.
COc1cc(NC(=O)c2cc3ccccc3cc2OC)ccc1NC(=O)c1cccs1,.,.,.,6,.,.,.
CC(Sc1ccc(Cl)cc1)C(=O)NNC(=O)c1ccccc1O (stereo not given),.,.,.,4,.,.,.
COc1ccc(-c2n[nH]c(C)c2-c2cscn2)c(O)c1,-1,.,.,-2,0,-7,.
Cc1cc(C)c2c(n1)SCC(=O)N2CC(=O)Nc1c(C)cccc1C,.,.,.,-4,.,.,.
COc1ccc(-n2c(SCC(=O)Nc3ncc(Cl)cc3Cl)nc3ccccc32)cc1,3,6,-10,69*,7,4,39*
O=C(Nc1cc(Cl)ccc1-n1cncn1)c1cc(S(=O)(=O)N2CCOCC2)ccc1F,.,.,.,26*,.,.,4
COc1ccc(CCNCc2c(OC)ccc3ccccc23)cc1OC,.,.,.,26*,.,.,4
c1cncc(CSc2nnc3ccc(-c4cccs4)nn23)c1,0,3,6,-2,4,1,.
O=C(Nn1cc(C(=O)Nc2ccccc2F)c2ccccc2c1=O)c1cnccn1,-1,5,13,52*,2,6,12
CCOc1ccccc1C(=O)NCC(=O)NCCc1ccc(S(N)(=O)=O)cc1,.,.,.,3,.,.,.
CC(=O)c1cccc(NC(=O)Nc2nc(C)cc(C)n2)c1,.,.,.,-4,.,.,.
CSc1cccc(NS(=O)(=O)c2ccc3c(c2)CCN3C(C)=O)c1,.,.,.,33*,.,.,19
CC(=O)Nc1ccc(/C(C)=N\NC(=O)c2ccc(-c3ccccc3)cc2)cc1,1,2,0,26*,82*,88*,-6
SMILES,b-catenin transl,MT stabilize HCS,APP transl inh,IEC-6 tox,BaF3 tox,Ba/F3 V617F tox,IEC-6 cytotox cf
Cc1ccc(C23CC4CC(CC(C(=O)NC(C(=O)O)C(C)C)(C4)C2)C3)cc1 (stereo not given),.,.,.,4,.,.,.
Cc1ccc2c(c1)c(-c1csc(N)n1)c(C)n2C,.,.,.,0,.,.,.
CCOC(=O)C1(Cc2ccccc2C)CCCN(S(=O)(=O)CC)C1 (stereo not given),.,.,.,-1,.,.,.
CC(NC1CCN(Cc2ccccc2)CC1)c1ccc(F)cc1 (stereo not given),.,.,.,-5,.,.,.
COc1cc(/C=N/NC(=O)c2cc(-c3cccs3)nc3ccccc23)ccc1O,-1,.,.,4,2,1,.
O=C(CSc1nc2ccccc2c(=O)n1Cc1ccccc1)Nc1ccc(Br)cc1C(=O)O,.,.,.,34*,.,.,20
CCCCCCCn1c2c(c(=N)c3c1CCC3)CCCC2,3,6,22,38*,88*,100*,37*
CCC(C)(C)n1nnnc1CN1CCC(c2nc3ccc(C)cc3[nH]2)CC1,-1,1,-1,11,3,-4,.
COc1ccc(Cl)cc1S(=O)(=O)Nc1ncn[nH]1,.,.,.,2,.,.,.
CCOc1cc(NC(=O)c2cccs2)c(OCC)cc1NC(=O)CCC(=O)NCCN1CCOCC1,-1,3,-95,-2,4,0,.
CCn1c(CCNC(=O)c2cccs2)nnc1SCC(=O)NC1CCCCC1,.,5,-27,25*,2,6,5
COc1ccc(-c2ccnc(-c3ccncc3)n2)cc1,6,.,.,30*,13,19,18
COc1ccc(NC(=O)NCc2ccc3c(c2)OCO3)cc1OC,.,.,.,-8,.,.,.
CC(=O)c1sc2nsc(SCCN3CCOCC3)c2c1N,1,.,.,24*,-2,-3,7
O=C1CCCN1CCCNc1ccc2nnc(CCC(=O)N3CCN(c4ccccc4)CC3)n2n1,.,.,.,-1,.,.,.
COc1ccc(CN(C)C(=O)c2ccccc2Sc2ccccc2C#N)c(OC)c1,.,.,.,3,.,.,.
O=C(NCC1CCCO1)C(c1ccco1)N(Cc1ccc(F)cc1)C(=O)CN1C(=O)c2ccccc2S1(=O)=O (stereo not given),.,.,.,-2,.,.,.
CC1(C)CC(N2CCCCC2)=CC(=[N+]2CCCCC2)C1,1,5,8,23*,68*,84*,25*
C=CCN1C(=O)C(C)(C)N(C(=O)c2cccc([N+](=O)[O-])c2)c2ccccc21,.,.,.,2,.,.,.
Cc1ccccc1NNC(N)=S,0,4,-22,0,4,-1,.
CCOc1ccc(N(CC(=O)Nc2ccccc2OCC)S(=O)(=O)c2c(C)noc2C)cc1,.,.,.,90*,.,.,54*
CCCCCCCN(C(=O)CCl)c1cccc(C)c1,-1,5,-5,6,10,7,.
COCCn1c(=S)[nH]c2cc(C(=O)N3CCN(c4ccccc4OC)CC3)ccc2c1=O,1,3,8,7,2,-1,.
Cc1cccn2c(CN3CCCC(c4ccccc4)C3)c(C(=O)N3CCOCC3)nc12 (stereo not given),1,4,10,4,5,0,.
COc1cc2[nH]c(C(=O)Nc3ccc(F)cc3)cc2c(OC)c1OC,.,.,.,57*,.,.,27*
Cc1cccc(N2CCN(C(=O)c3c(-c4ccccc4)noc3C)CC2)c1C,.,.,.,72*,.,.,45*
COc1cc2ncnc(NCc3ccc(Cl)cc3)c2cc1OC,1,2,-6,29*,9,2,23*

# High-throughput results: PubChem, several laboratories
